Values after ≈ are worked out from the molar mass of the structure shown.
How the values were obtained:
Type in all cases: functional
Escherichia coli [1] = test: Antibacterial activity against extended-spectrum beta-lactamase-producing Escherichia coli isolate 12-4
Outline: (§1)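 MIC determined in vitro by a standard technique and defined as the lowest compound concentration giving complete inhibition of bacterial growth. The Gram-positive and Gram-negative panels were tested alongside gemifloxacin, levofloxacin and ciprofloxacin reference drugs.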

Escherichia coli [2] = test: Antibacterial activity against extended-spectrum beta-lactamase-producing Escherichia coli isolate 12-2; outline: as §1
Escherichia coli [3] = test: Antibacterial activity against extended-spectrum beta-lactamase-producing Escherichia coli isolate 12-1; outline: as §1
Escherichia coli [4] = test: Antibacterial activity against Escherichia coli isolate 12-5; outline: as §1
Escherichia coli [5] = test: Antibacterial activity against Escherichia coli isolate 12-4; outline: as §1
Escherichia coli [6] = test: Antibacterial activity against Escherichia coli isolate 12-1; outline: as §1
Escherichia coli [7] = test: Antibacterial activity against Escherichia coli ATCC 25922; outline: as §1
Streptococcus pneumoniae [8] = test: Antibacterial activity against Streptococcus pneumoniae isolate 12-5; outline: as §1
Streptococcus pneumoniae [9] = test: Antibacterial activity against Streptococcus pneumoniae isolate 12-2; outline: as §1
[10] = test system: Staphylococcus epidermidis; test: Antibacterial activity against methicillin-resistant Staphylococcus epidermidis isolate 12-35
Outline: (§2)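 MIC determined in vitro by standard techniques, defined as the lowest compound concentration giving complete inhibition of bacterial growth. Gemifloxacin, levofloxacin and ciprofloxacin were tested alongside as reference drugs.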

[11] = test system: Staphylococcus epidermidis; test: Antibacterial activity against methicillin-resistant Staphylococcus epidermidis isolate 12-33; outline: as §2
[12] = test system: Staphylococcus epidermidis; test: Antibacterial activity against methicillin-resistant Staphylococcus epidermidis isolate 12-5; outline: as §2
[13] = test system: Staphylococcus epidermidis; test: Antibacterial activity against methicillin-sensitive Staphylococcus epidermidis isolate 12-3; outline: as §1
[14] = test system: Staphylococcus epidermidis; test: Antibacterial activity against methicillin-sensitive Staphylococcus epidermidis isolate 12-2; outline: as §1
[15] = test system: Staphylococcus epidermidis; test: Antibacterial activity against methicillin-sensitive Staphylococcus epidermidis isolate 12-1; outline: as §1
Staphylococcus aureus [16] = test: Antibacterial activity against methicillin-resistant Staphylococcus aureus isolate 12-15; outline: as §2
Staphylococcus aureus [17] = test: Antibacterial activity against methicillin-resistant Staphylococcus aureus isolate 12-13; outline: as §2
Staphylococcus aureus [18] = test: Antibacterial activity against methicillin-resistant Staphylococcus aureus isolate 12-3; outline: as §2
Staphylococcus aureus [19] = test: Antibacterial activity against methicillin-sensitive Staphylococcus aureus isolate 12-10; outline: as §1
Staphylococcus aureus [20] = test: Antibacterial activity against methicillin-sensitive Staphylococcus aureus isolate 12-7; outline: as §1
Staphylococcus aureus [21] = test: Antibacterial activity against methicillin-sensitive Staphylococcus aureus isolate 12-6; outline: as §1
Staphylococcus aureus [22] = test: Antibacterial activity against Staphylococcus aureus […]; outline: as §1
Pseudomonas aeruginosa [23] = test: Antibacterial activity against Pseudomonas aeruginosa isolate 12-2; outline: as §1
Pseudomonas aeruginosa [24] = test: Antibacterial activity against Pseudomonas aeruginosa isolate 12-1; outline: as §1
Pseudomonas aeruginosa [25] = test: Antibacterial activity against Pseudomonas aeruginosa ATCC 27853; outline: as §1
Klebsiella pneumoniae [26] = test: Antibacterial activity against extended-spectrum beta-lactamase-producing Klebsiella pneumoniae isolate 12-4; outline: as §1
Klebsiella pneumoniae [27] = test: Antibacterial activity against extended-spectrum beta-lactamase-producing Klebsiella pneumoniae isolate 12-2; outline: as §1
Klebsiella pneumoniae [28] = test: Antibacterial activity against extended-spectrum beta-lactamase-producing Klebsiella pneumoniae isolate 12-1; outline: as §1
Klebsiella pneumoniae [29] = test: Antibacterial activity against Klebsiella pneumoniae isolate 12-4; outline: as §1
Klebsiella pneumoniae [30] = test: Antibacterial activity against Klebsiella pneumoniae isolate 12-2; outline: as §1
Klebsiella pneumoniae [31] = test: Antibacterial activity against Klebsiella pneumoniae isolate 12-1; outline: as §1

SMILES: CNC1CCN(c2c(F)cc3c(=O)c(C(=O)O)cn4c3c2OC[C@@H]4C)C/C1=N\OC (stereo partly drawn)
- MIC (Escherichia coli [1]): 16 µg/mL (≈ 38.2 µM)
- MIC (Escherichia coli [2]): > 128 µg/mL
- MIC (Escherichia coli [3]): 128 µg/mL (≈ 306 µM)
- MIC (Escherichia coli [4]): 128 µg/mL (≈ 306 µM)
- MIC (Escherichia coli [5]): 128 µg/mL (≈ 306 µM)
- MIC (Escherichia coli [6]): 8 µg/mL (≈ 19.1 µM)
- MIC (Escherichia coli [7]): 0.25 µg/mL (≈ 0.597 µM)
- MIC (Streptococcus pneumoniae [8]): 1 µg/mL (≈ 2.39 µM)
- MIC (Streptococcus pneumoniae [9]): 1 µg/mL (≈ 2.39 µM)
- MIC [10]: 0.125 µg/mL (≈ 0.299 µM)
- MIC [11]: < 0.008 µg/mL
- MIC [12]: 0.125 µg/mL (≈ 0.299 µM)
- MIC [13]: 0.5 µg/mL (≈ 1.19 µM)
- MIC [14]: 2 µg/mL (≈ 4.78 µM)
- MIC [15]: 0.5 µg/mL (≈ 1.19 µM)
- MIC (Staphylococcus aureus [16]): 1 µg/mL (≈ 2.39 µM)
- MIC (Staphylococcus aureus [17]): 1 µg/mL (≈ 2.39 µM)
- MIC (Staphylococcus aureus [18]): 1 µg/mL (≈ 2.39 µM)
- MIC (Staphylococcus aureus [19]): 0.25 µg/mL (≈ 0.597 µM)
- MIC (Staphylococcus aureus [20]): 1 µg/mL (≈ 2.39 µM)
- MIC (Staphylococcus aureus [21]): 0.25 µg/mL (≈ 0.597 µM)
- MIC (Staphylococcus aureus [22]): 0.25 µg/mL (≈ 0.597 µM)
- MIC (Pseudomonas aeruginosa [23]): 8 µg/mL (≈ 19.1 µM)
- MIC (Pseudomonas aeruginosa [24]): 8 µg/mL (≈ 19.1 µM)
- MIC (Pseudomonas aeruginosa [25]): 4 µg/mL (≈ 9.56 µM)
- MIC (Klebsiella pneumoniae [26]): 0.5 µg/mL (≈ 1.19 µM)
- MIC (Klebsiella pneumoniae [27]): 16 µg/mL (≈ 38.2 µM)
- MIC (Klebsiella pneumoniae [28]): 16 µg/mL (≈ 38.2 µM)
- MIC (Klebsiella pneumoniae [29]): 0.5 µg/mL (≈ 1.19 µM)
- MIC (Klebsiella pneumoniae [30]): 1 µg/mL (≈ 2.39 µM)
- MIC (Klebsiella pneumoniae [31]): 1 µg/mL (≈ 2.39 µM)

SMILES: CNC1CCN(c2nc3c(cc2F)c(=O)c(C(=O)O)cn3-c2ccc(F)cc2F)C/C1=N\OC (stereo not drawn)
- MIC (Escherichia coli [1]): 32 µg/mL (≈ 67.3 µM)
- MIC (Escherichia coli [2]): > 128 µg/mL
- MIC (Escherichia coli [3]): > 128 µg/mL
- MIC (Escherichia coli [4]): > 128 µg/mL
- MIC (Escherichia coli [5]): > 128 µg/mL
- MIC (Escherichia coli [6]): 8 µg/mL (≈ 16.8 µM)
- MIC (Escherichia coli [7]): 0.125 µg/mL (≈ 0.263 µM)
- MIC (Streptococcus pneumoniae [8]): 0.06 µg/mL (≈ 0.126 µM)
- MIC (Streptococcus pneumoniae [9]): 0.06 µg/mL (≈ 0.126 µM)
- MIC [10]: 0.015 µg/mL (≈ 0.0316 µM)
- MIC [11]: 0.015 µg/mL (≈ 0.0316 µM)
- MIC [12]: 0.015 µg/mL (≈ 0.0316 µM)
- MIC [13]: 0.125 µg/mL (≈ 0.263 µM)
- MIC [14]: 0.5 µg/mL (≈ 1.05 µM)
- MIC [15]: 0.125 µg/mL (≈ 0.263 µM)
- MIC (Staphylococcus aureus [16]): 0.03 µg/mL (≈ 0.0631 µM)
- MIC (Staphylococcus aureus [17]): 0.03 µg/mL (≈ 0.0631 µM)
- MIC (Staphylococcus aureus [18]): 0.03 µg/mL (≈ 0.0631 µM)
- MIC (Staphylococcus aureus [19]): 0.03 µg/mL (≈ 0.0631 µM)
- MIC (Staphylococcus aureus [20]): 0.06 µg/mL (≈ 0.126 µM)
- MIC (Staphylococcus aureus [21]): 0.03 µg/mL (≈ 0.0631 µM)
- MIC (Staphylococcus aureus [22]): 0.125 µg/mL (≈ 0.263 µM)
- MIC (Pseudomonas aeruginosa [23]): 8 µg/mL (≈ 16.8 µM)
- MIC (Pseudomonas aeruginosa [24]): 4 µg/mL (≈ 8.41 µM)
- MIC (Pseudomonas aeruginosa [25]): 8 µg/mL (≈ 16.8 µM)
- MIC (Klebsiella pneumoniae [26]): 1 µg/mL (≈ 2.1 µM)
- MIC (Klebsiella pneumoniae [27]): 32 µg/mL (≈ 67.3 µM)
- MIC (Klebsiella pneumoniae [28]): 64 µg/mL (≈ 135 µM)
- MIC (Klebsiella pneumoniae [29]): 1 µg/mL (≈ 2.1 µM)
- MIC (Klebsiella pneumoniae [30]): 1 µg/mL (≈ 2.1 µM)
- MIC (Klebsiella pneumoniae [31]): 1 µg/mL (≈ 2.1 µM)

SMILES: CCO/N=C1\CN(c2c(F)cc3c(=O)c(C(=O)O)cn(C4CC4)c3c2F)CCC1NC (stereo not drawn)
- MIC (Escherichia coli [1]): 16 µg/mL (≈ 36.8 µM)
- MIC (Escherichia coli [2]): > 128 µg/mL
- MIC (Escherichia coli [3]): > 128 µg/mL
- MIC (Escherichia coli [4]): > 128 µg/mL
- MIC (Escherichia coli [5]): > 128 µg/mL
- MIC (Escherichia coli [6]): 8 µg/mL (≈ 18.4 µM)
- MIC (Escherichia coli [7]): 16 µg/mL (≈ 36.8 µM)
- MIC (Streptococcus pneumoniae [8]): 1 µg/mL (≈ 2.3 µM)
- MIC (Streptococcus pneumoniae [9]): 0.5 µg/mL (≈ 1.15 µM)
- MIC [10]: 1 µg/mL (≈ 2.3 µM)
- MIC [11]: 1 µg/mL (≈ 2.3 µM)
- MIC [12]: 1 µg/mL (≈ 2.3 µM)
- MIC [13]: 0.5 µg/mL (≈ 1.15 µM)
- MIC [14]: 1 µg/mL (≈ 2.3 µM)
- MIC [15]: 0.5 µg/mL (≈ 1.15 µM)
- MIC (Staphylococcus aureus [16]): 0.5 µg/mL (≈ 1.15 µM)
- MIC (Staphylococcus aureus [17]): 0.5 µg/mL (≈ 1.15 µM)
- MIC (Staphylococcus aureus [18]): 0.5 µg/mL (≈ 1.15 µM)
- MIC (Staphylococcus aureus [19]): 0.125 µg/mL (≈ 0.288 µM)
- MIC (Staphylococcus aureus [20]): 128 µg/mL (≈ 295 µM)
- MIC (Staphylococcus aureus [21]): 0.5 µg/mL (≈ 1.15 µM)
- MIC (Staphylococcus aureus [22]): 0.5 µg/mL (≈ 1.15 µM)
- MIC (Pseudomonas aeruginosa [23]): 16 µg/mL (≈ 36.8 µM)
- MIC (Pseudomonas aeruginosa [24]): 16 µg/mL (≈ 36.8 µM)
- MIC (Pseudomonas aeruginosa [25]): 16 µg/mL (≈ 36.8 µM)
- MIC (Klebsiella pneumoniae [26]): > 128 µg/mL
- MIC (Klebsiella pneumoniae [27]): 16 µg/mL (≈ 36.8 µM)
- MIC (Klebsiella pneumoniae [28]): 16 µg/mL (≈ 36.8 µM)
- MIC (Klebsiella pneumoniae [29]): 1 µg/mL (≈ 2.3 µM)
- MIC (Klebsiella pneumoniae [30]): 1 µg/mL (≈ 2.3 µM)
- MIC (Klebsiella pneumoniae [31]): 2 µg/mL (≈ 4.6 µM)

Reference: ChEMBL document CHEMBL2331542, “Synthesis and in vitro antibacterial activity of quinolone/naphthyridone derivatives containing 3-alkoxyimino-4-(methyl)aminopiperidine scaffolds” (2013)
